Source: publication PMC9830076 (International Journal of Nanomedicine, 2023)
Structures can show the parent of a compound that is named as a salt.

Test system: not given
Experiment: not given
Conditions: low solubility and high permeability; cited from earlier work

Molecule | biopharmaceutic classification system (BCS) class
Sc1ncnc2nc[nH]c12 [6-MP, 6-Mercaptopurine] | class II

Target: T1, MRP4 transporter (Homo sapiens, UniProt O15439)
T1 sequence (O15439 1-1325): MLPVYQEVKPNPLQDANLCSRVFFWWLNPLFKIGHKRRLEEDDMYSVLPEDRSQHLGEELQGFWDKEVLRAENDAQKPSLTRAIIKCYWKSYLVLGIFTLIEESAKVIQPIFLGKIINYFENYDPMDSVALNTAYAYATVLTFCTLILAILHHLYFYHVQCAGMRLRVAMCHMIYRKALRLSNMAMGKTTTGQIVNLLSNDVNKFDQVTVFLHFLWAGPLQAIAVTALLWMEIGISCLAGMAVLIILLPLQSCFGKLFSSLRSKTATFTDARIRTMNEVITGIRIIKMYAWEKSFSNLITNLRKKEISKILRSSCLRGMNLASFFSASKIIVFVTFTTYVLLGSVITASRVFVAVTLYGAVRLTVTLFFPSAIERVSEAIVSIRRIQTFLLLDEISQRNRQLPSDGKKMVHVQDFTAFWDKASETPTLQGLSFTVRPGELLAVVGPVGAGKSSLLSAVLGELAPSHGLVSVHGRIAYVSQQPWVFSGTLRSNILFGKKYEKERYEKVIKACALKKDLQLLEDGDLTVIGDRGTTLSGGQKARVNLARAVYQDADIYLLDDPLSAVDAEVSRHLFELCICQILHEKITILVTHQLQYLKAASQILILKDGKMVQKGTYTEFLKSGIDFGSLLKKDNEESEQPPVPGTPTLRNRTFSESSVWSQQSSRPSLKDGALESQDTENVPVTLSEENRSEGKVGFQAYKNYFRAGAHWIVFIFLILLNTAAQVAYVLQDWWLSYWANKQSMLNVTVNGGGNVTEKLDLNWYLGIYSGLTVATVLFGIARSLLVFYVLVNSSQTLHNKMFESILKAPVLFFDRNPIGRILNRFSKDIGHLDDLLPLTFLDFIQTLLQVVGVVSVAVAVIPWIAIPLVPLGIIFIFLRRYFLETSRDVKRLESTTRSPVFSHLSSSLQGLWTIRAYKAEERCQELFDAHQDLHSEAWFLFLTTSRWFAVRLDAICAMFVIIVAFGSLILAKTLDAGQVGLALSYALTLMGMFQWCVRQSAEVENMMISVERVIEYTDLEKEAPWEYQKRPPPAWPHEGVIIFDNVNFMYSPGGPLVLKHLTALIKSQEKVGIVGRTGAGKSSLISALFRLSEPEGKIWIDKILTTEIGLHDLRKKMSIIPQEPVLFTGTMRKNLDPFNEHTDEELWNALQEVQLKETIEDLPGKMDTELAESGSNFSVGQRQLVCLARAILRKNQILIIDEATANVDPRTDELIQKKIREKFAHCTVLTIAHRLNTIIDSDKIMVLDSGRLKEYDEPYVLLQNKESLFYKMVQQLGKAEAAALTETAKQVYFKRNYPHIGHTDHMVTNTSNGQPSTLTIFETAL
Experiment: Effect of MRP4 transporter
Format: cell-based
Conditions: Caco-2 cells, indomethacin 30 μM, 100 μM 6-MPNs or 6-MPCs, 2 h
Method in brief: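 Caco-2 cells grown in 6-well plates to 90% confluency, preincubated 0.5 h at 37°C with 30 μM indomethacin (MRP4 inhibitor), PBS-washed ×3, then exposed 2 h to 100 μM test nanoparticles or crystals plus 30 μM indomethacin; controls without indomethacin. Cells PBS-washed and RIPA/1% PMSF-lysed; 6-MP in lysate by HPLC, total protein by BCA.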

Molecule | effect on intracellular accumulation of 6-MP
COc1ccc2c(c1)c(CC(=O)O)c(C)n2C(=O)c1ccc(Cl)cc1 [indomethacin] | increased

Test system: Caco-2 cells
Experiment: Endocytosis and intracellular trafficking mechanism with pathway inhibitors
Format: cell-based
Conditions: 100 μM 6-MPNs, 0.5 h, intracellular 6-MP by HPLC
Method in brief: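 Caco-2 cells in 12-well plates at 1×10^5 cells/mL, grown to 90% confluency, preincubated 0.5 h with inhibitors, PBS-washed ×3. Endocytosis inhibitors (MβCD, genistein, EIPA, Cyt D, CPZ, dynasore) co-incubated with 100 μM test nanoparticles or crystals, 37°C, 0.5 h. Trafficking inhibitors (BFA, monensin, Baf-A1, nocodazole) with 200 μM, 37°C, 2 h. Inhibitor levels as in preincubation; intracellular 6-MP by HPLC.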

Molecule | effect of endocytosis inhibitor on the internalization of 6-MPNs
CCN(c1nc(N)c(C(=O)NC(=N)N)nc1Cl)C(C)C [EIPA, ethyl-isopropyl-amiloride] | obviously reduced
C=C1[C@@H](C)[C@H]2[C@H](Cc3ccccc3)NC(=O)[C@]23[C@H](OC(C)=O)/C=C/[C@@](C)(O)C(=O)[C@@H](C)C/C=C/[C@H]3[C@@H]1O [Cyt D, cytochalasin D] | less influence
O=c1c(-c2ccc(O)cc2)coc2cc(O)cc(O)c12 [Genistein, genistein] | less influence
Methyl-beta-cyclodextrin [MβCD] | obviously reduced
O=C(N/N=C/c1ccc(O)c(O)c1)c1cc2ccccc2cc1O [Dynasore, dynasore] | obviously reduced
CN(C)CCCN1c2ccccc2Sc2ccc(Cl)cc21 [CPZ, chlorpromazine hydrochloride] | less influence

Same assay, conditions: 200 μM 6-MPNs, 2 h

Molecule | effect of intracellular transport inhibitor on the content of intracellular 6-MP
CC[C@@]1([C@@H]2O[C@@H]([C@H]3O[C@@](O)(CO)[C@H](C)C[C@@H]3C)C[C@@H]2C)CC[C@H]([C@]2(C)CC[C@]3(C[C@H](O)[C@@H](C)[C@@H]([C@@H](C)[C@@H](OC)[C@H](C)C(=O)O)O3)O2)O1 [Monensin] | significantly enhanced
C[C@H]1CCC/C=C/[C@@H]2C[C@H](O)C[C@H]2[C@H](O)/C=C/C(=O)O1 [Brefeldin A] | significantly enhanced
COC(=O)Nc1nc2ccc(C(=O)c3cccs3)cc2[nH]1 [Nocodazole, nocodazole] | significantly enhanced
CO/C1=C\C(C)=C\[C@@H](C)[C@@H](O)[C@@H](C)C/C(C)=C/C=C/[C@H](OC)[C@@H]([C@@H](C)[C@@H](O)[C@H](C)[C@@]2(O)C[C@@H](O)[C@H](C)[C@@H](C(C)C)O2)OC1=O [Bafilomycin A1] | significantly enhanced
